Activity calls are given as the source filed them. The calls are words filed in the database; no cut-off is given here.
Key:
[1] = system: Trypanosoma brucei; assay: Reduction of 2C to 4C equivalents of DNA in bloodstream Trypanosoma brucei after 7 hrs by DAPI staining-based fluorescence microscopy (reference value: 40 %); format: functional; set-up: scale not given: the % may be the effect or the level left
[2] = system: Trypanosoma brucei brucei; assay: Antitrypanosomal activity against Trypanosoma brucei brucei CA427 infected in Swiss Webster mouse assessed as mouse mortality at 10 mg/kg, po bid by hemocytometer; format: functional, organism-based; set-up: dose 10 mg/kg
Method in brief: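 Mice were infected with 10^4 T. brucei brucei CA427 cells. From 24 h post-infection, they were dosed orally at 10 mg/kg twice per day (20 mg/kg/day). Daily parasitemia and survival were followed against untreated control mice.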

[3] = system: Trypanosoma brucei brucei; assay: Antitrypanosomal activity against bloodstream form Trypanosoma brucei brucei Lister 427 after 48 hrs by hemocytometer; format: functional, organism-based; details: Lister 427, 48 h
Method in brief: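 Bloodstream Lister 427 cells were seeded at 2 × 10^3 cells/ml in HMI-9 medium and given drug from 200X DMSO stocks, with DMSO as control. Three independent experiments, each dose in duplicate (n = 6).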

[4] = system: Trypanosoma brucei brucei; assay: Antitrypanosomal activity against Trypanosoma brucei brucei CA427 infected in Swiss Webster mouse assessed as delayed detection of trypanosomes in blood at 10 mg/kg, ip bid after 24 hrs by hemocytometer; format: functional, organism-based; set-up: dose 10 mg/kg
Method in brief: (§1)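 Mice were infected with 10^4 T. brucei brucei CA427 cells. From 24 h post-infection, they were dosed i.p. at 10 mg/kg twice per day (20 mg/kg/day). Blood parasitemia was measured each day against untreated control mice.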

[5] = system: Brain; assay: Drug uptake in BALB/c mouse brain at 40 mg/kg, po after 24 hrs; format: ADME, organism-based; set-up: dose 40 mg/kg, route oral; details: in vivo
Method in brief: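 Mice received a single oral dose of 40 mg/kg. Drug levels in plasma and brain tissue were measured over 24 hours.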

[6] = system: Trypanosoma brucei brucei; assay: Antitrypanosomal activity against Trypanosoma brucei brucei CA427 infected in Swiss Webster mouse assessed as mouse survival at 10 mg/kg, ip bid by hemocytometer (reference value: 5 days); format: functional; details: route intraperitoneal
[7] = system: Trypanosoma brucei; assay: Antitrypanosomal activity against bloodstream Trypanosoma brucei assessed as DNA profile alteration after 7 hrs by propidium iodide staining-based flow cytometry; format: functional, organism-based
Method in brief: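 Trypanosomes were incubated 7 h with drug or without (control), then stained with propidium iodide. Flow cytometry analysed 10,000 events, and DNA content per cell (2C, 2C-4C, 4C populations) was quantified.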

[8] = system: Mus musculus; assay: Toxicity in Swiss Webster mouse infected with Trypanosoma brucei brucei CA427at 40 mg/kg, po; format: organism-based; set-up: dose 40 mg/kg, route oral; details: in vivo
Method in brief: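 Infection used 10^4 T. brucei brucei CA427 cells per mouse. Beginning 24 h later, mice received 40 mg/kg once per day in a multi-day regimen. Blood was checked for parasites over 3 days against untreated infected controls, and drug-related toxicity was noted.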

[9] = system: Trypanosoma brucei; assay: Antitrypanosomal activity against bloodstream Trypanosoma brucei assessed as increase in 4C equivalents of DNA after 7 hrs by DAPI staining-based fluorescence microscopy (reference value: 25 %); format: functional
[10] = system: Trypanosoma brucei; assay: Antitrypanosomal activity against bloodstream Trypanosoma brucei assessed as increase in 1K2N cells after 7 hrs by DAPI staining-based fluorescence microscopy; format: functional, organism-based
Method in brief: (§2)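 After 7 h with or without drug, trypanosomes were stained with DAPI and imaged by single-cell fluorescence microscopy with DIC. Nuclei (N) and kinetoplasts (K) were counted per cell to give the distribution of organelle configurations.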

[11] = system: Trypanosoma brucei brucei; assay: Antitrypanosomal activity against Trypanosoma brucei brucei CA427 infected in Swiss Webster mouse assessed as reduction in replication rate at 10 mg/kg, ip bid measured on day 3 by hemocytometer; format: functional, organism-based; set-up: dose 10 mg/kg; method in brief: as §1
[12] = system: Trypanosoma brucei; assay: Antitrypanosomal activity against bloodstream Trypanosoma brucei assessed as reduction in 1K1N cells after 7 hrs by DAPI staining-based fluorescence microscopy; format: functional, organism-based; method in brief: as §2
[13] = system: Trypanosoma brucei; assay: Inhibition of transferrin receptor-mediated endocytosis in bloodstream Trypanosoma brucei at 8 uM after 7 hrs by flow cytometry

For `Fc1cccc(COc2ccc(Nc3ncnc4ccc(-c5cccc(N6CCOCC6)c5)cc34)cc2Cl)c1`, the Activity [1] was 25%, the Activity [2] was “inactive” and the EC50 [3] was 42 nM. The Activity [4] was “Active”, the Drug uptake [5] was 5% and the Survival [6] was 9 days. For the same compound, the Activity [7] was “Active”, the Activity [8] was “Toxic” and the Activity [9] was 40%. For the same compound, the Activity [10] was “Active”, the Activity [11] was “Active” and the Activity [12] was “Active”. The inhibition [13] was “inactive”.
